Consider one molecule from article PMC9087257 (The Journal of International Medical Research, 2022).

Usually IC50 stands for the midpoint of a concentration-inhibition curve.

The structures appear in SMILES notation.

In data set [1] the target is c-Met kinase (Homo sapiens, UniProt P08581). The experiment in a line: ELISA kinase assay, c-Met. Type of data set: biochemical. A general note: ELISA stands for enzyme-linked immunosorbent assay.
The test system of data set [2] is NCI-H460 cells. Nature of the data set: Transwell migration assay. It is filed as cell-based. The note with it: 48 h. The procedure, abridged:
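Transwell migration with NCI-H460 cells, at three test-compound concentrations. Cells seeded in the upper chamber in serum-free RPMI-1640; lower chamber held RPMI-1640 with 10% FBS. After 48 h at 37°C, 5% CO2, cells were fixed and haematoxylin-stained, and migrated cells were counted.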

The subject of data set [3] is NCI-H460 cells. The experiment in a line: MTT cell viability assay, NCI-H460. To be noted: Homo sapiens, NCI-H460, read-out: IC50 against NCI-H460 cells. It is filed as cell-based. The essentials:
(§1)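 MTT viability: cells grown in RPMI-1640 with 10% FBS and penicillin-streptomycin, seeded in 24-well plates and held 24 h at 37°C, 5% CO2. Test compound added over a range of concentrations: 48 h for the cancer-line panel; three treatment durations for NCI-H460, NCI-H3122, HCC-44 and BEAS2B. MTT added for 2 h at 37°C, formazan dissolved in DMSO with 30 min shaking, absorbance read. Mean ± SEM.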

Data set [4] deals with HCC-44 cells. The experiment in a line: MTT cell viability assay, HCC-44. It is filed as cell-based. To be noted: for antiproliferative efficacy against HCC-44 cells: 48 h, MTT. The essentials: as §1
For orientation: Tetrazolium assays rely on reduction of a dye to a coloured formazan, in cell work by metabolically active cells.

In data set [5] the test system is NCI-H460 xenograft. The experiment in a line: NCI-H460 xenograft study. Type of data set: in vivo, BALB/c nude mice. The procedure, abridged: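 BALB/c nude mice (4 weeks, 18–21 g) carried NCI-H460 xenografts and were housed at 26–28°C on a 13 h/11 h light cycle. At tumour volume 100 mm3, mice were randomised, 5 per group, to water vehicle or 50 mg/kg test compound intragastrically every 3 days for 16 days. Tumours were then excised and weighed; heart, liver, spleen, lung and kidney taken for H&E.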

Data set [6] relates to NCI-H460 cells. The experiment in a line: Wound healing assay. Type of data set: cell-based. The note with it: 75 nM, 150 nM and 300 nM, 48 h.
The target in data set [7] is PDGFRα (Homo sapiens, UniProt P16234). Nature of the data set: ELISA kinase assay, PDGFRα. It is filed as biochemical. The procedure, abridged:
(§2)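 Tyrosine kinase ELISA: ATP in kinase reaction buffer, then test compound diluted in DMSO (DMSO as negative control). Reaction started by adding purified kinase and incubated 1 h at 37°C. Plate washed three times with 1 mM PBS (pH 7.5), then HRP-conjugated goat anti-mouse IgG added for 30 min at 37°C. Washed again and read by spectrophotometer.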

The target in data set [8] is FGFR1 (Homo sapiens, UniProt P11362). Nature of the data set: ELISA kinase assay, FGFR1. Type of data set: biochemical. The essentials: as §2
Sequence of FGFR1 (P11362 22-822): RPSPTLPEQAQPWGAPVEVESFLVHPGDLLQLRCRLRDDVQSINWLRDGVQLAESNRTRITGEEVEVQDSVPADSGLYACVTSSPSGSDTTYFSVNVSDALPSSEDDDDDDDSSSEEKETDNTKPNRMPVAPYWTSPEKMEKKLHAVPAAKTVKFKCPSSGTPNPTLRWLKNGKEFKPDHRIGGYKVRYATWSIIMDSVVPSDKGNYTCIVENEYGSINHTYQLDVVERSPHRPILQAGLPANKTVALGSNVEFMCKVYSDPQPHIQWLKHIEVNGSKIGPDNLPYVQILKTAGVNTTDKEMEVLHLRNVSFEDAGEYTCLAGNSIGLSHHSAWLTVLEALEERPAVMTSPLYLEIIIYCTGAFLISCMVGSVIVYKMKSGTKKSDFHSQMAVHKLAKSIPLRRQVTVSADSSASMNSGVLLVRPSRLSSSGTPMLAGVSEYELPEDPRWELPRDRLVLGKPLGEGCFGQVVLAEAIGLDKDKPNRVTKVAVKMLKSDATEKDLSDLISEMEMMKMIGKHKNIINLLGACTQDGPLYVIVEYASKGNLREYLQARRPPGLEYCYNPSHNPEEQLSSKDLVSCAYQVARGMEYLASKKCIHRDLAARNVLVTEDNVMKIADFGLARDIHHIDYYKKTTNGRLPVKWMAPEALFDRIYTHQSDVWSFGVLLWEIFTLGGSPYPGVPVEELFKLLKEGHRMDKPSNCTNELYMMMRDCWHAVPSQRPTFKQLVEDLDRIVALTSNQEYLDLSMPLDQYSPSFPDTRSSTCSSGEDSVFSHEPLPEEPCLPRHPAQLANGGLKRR
Data set [9] concerns the target TRKA (Homo sapiens, UniProt P04629). Nature of the data set: ELISA kinase assay, TRKA. It is filed as biochemical. The procedure, abridged:
as §2

The target of data set [10] is EGFR (Homo sapiens, UniProt P00533). The experiment in a line: ELISA kinase assay, EGFR. Type of data set: biochemical. The procedure, abridged:
as §2

Data set [11] in a line: MTT cytotoxicity against normal cells BEAS2B. Type of data set: cell-based. The note with it: human, BEAS2B cells (normal human epithelium cells). The essentials:
as §1

Data set [12] deals with NCI-H3122 cells. Nature of the data set: MTT cell viability assay, NCI-H3122. The note with it: Homo sapiens, NCI-H3122, read-out: IC50 against NCI-H3122 cells. It is filed as cell-based. The essentials: as §1
The subject of data set [13] is N-cadherin. The experiment in a line: Western blotting, N-cadherin level. To be noted: NCI-H460 cells, 48 h, Western blot. It is filed as cell-based. The procedure, abridged:
(§3)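 Western blot: NCI-H460 cells treated 48 h with three test-compound concentrations; 5 × 10^6 cells lysed in RIPA, run on SDS-PAGE and transferred to PVDF. Membranes blocked in 5% defatted milk. Anti-E-cadherin or anti-N-cadherin (1:10000) at 4°C for 12 h; anti-GAPDH (1:50000) 2 h at 25°C as internal control. ECL detection; bands quantified against the control group; mean ± SEM.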
(In general: Immunoblotting shows a protein as a band on a membrane.)

In data set [14] the test system is TE-11, SK-BR-3, HO-8910, QGY-7701, SHG-44, HCC-44, COLO-320, SH-SY5Y and SW579 cells. Nature of the data set: MTT cell viability, panel of nine cancer cell lines. Type of data set: cell-based. To be noted: 48 h.
In data set [15] the test system is E-cadherin. The experiment in a line: Western blotting, E-cadherin level. Type of data set: cell-based. To be noted: NCI-H460 cells, 48 h, Western blot. The essentials: as §3
For data set [16], the target named is ALK (Homo sapiens, UniProt Q9UM73). Nature of the data set: ELISA kinase assay, ALK. It is filed as biochemical. The procedure, abridged:
as §2

Sequence of EGFR (P00533 25-1210): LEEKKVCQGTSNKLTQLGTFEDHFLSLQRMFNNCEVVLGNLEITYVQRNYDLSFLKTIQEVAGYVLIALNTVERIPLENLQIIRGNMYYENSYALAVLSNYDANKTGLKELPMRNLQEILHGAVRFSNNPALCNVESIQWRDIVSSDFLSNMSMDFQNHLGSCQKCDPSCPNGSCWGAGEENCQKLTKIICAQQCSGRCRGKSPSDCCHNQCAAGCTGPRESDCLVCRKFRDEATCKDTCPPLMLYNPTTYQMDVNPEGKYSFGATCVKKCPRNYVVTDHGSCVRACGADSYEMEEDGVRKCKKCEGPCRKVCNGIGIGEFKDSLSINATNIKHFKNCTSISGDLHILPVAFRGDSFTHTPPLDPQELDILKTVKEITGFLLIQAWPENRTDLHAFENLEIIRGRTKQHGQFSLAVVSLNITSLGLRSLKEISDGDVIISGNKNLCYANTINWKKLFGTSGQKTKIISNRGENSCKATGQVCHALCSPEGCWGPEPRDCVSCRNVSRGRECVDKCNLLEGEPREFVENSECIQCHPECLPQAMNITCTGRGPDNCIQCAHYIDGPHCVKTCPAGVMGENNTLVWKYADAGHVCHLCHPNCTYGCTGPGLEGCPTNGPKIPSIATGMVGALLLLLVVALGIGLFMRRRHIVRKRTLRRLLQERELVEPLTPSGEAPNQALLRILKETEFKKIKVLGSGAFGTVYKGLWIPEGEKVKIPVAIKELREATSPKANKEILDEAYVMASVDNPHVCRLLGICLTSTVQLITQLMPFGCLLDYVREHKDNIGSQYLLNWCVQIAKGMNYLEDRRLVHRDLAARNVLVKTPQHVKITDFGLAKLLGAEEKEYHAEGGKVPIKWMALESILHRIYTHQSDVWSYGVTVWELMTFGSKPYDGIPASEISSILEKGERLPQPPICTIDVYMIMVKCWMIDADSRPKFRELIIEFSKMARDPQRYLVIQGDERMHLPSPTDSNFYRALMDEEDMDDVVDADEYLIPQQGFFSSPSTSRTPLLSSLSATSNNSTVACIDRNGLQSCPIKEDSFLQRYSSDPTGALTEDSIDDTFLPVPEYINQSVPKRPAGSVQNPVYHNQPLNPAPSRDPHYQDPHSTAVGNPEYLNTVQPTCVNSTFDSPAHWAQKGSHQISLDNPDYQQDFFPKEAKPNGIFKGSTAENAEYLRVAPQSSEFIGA
Sequence of PDGFRα (P16234 24-1089): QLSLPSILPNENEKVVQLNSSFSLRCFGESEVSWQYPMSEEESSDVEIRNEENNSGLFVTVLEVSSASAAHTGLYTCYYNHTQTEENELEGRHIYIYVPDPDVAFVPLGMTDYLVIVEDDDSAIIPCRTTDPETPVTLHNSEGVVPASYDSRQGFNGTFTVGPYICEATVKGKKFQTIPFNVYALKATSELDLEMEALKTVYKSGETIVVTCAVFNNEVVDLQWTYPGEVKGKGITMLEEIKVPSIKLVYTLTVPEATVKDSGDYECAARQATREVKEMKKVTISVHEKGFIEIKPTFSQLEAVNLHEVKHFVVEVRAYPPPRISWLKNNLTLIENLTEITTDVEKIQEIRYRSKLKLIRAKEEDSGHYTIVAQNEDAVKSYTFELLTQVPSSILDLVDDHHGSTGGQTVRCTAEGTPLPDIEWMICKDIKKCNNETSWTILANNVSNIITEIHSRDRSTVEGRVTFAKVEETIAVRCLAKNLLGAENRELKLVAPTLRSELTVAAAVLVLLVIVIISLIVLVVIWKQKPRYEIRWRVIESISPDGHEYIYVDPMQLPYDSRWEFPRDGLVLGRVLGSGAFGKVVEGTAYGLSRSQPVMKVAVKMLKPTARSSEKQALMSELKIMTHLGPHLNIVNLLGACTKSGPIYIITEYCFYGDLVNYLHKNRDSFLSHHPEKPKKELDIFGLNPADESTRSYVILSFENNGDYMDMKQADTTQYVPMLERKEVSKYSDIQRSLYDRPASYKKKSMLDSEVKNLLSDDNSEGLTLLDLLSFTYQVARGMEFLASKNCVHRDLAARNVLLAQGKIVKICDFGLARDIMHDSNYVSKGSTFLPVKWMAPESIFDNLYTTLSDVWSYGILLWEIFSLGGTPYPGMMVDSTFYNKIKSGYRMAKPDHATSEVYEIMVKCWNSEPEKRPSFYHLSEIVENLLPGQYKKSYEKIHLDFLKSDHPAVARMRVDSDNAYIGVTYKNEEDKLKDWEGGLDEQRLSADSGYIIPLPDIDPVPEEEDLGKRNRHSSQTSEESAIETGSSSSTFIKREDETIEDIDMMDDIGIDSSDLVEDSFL
Sequence of c-Met kinase (P08581 25-1390): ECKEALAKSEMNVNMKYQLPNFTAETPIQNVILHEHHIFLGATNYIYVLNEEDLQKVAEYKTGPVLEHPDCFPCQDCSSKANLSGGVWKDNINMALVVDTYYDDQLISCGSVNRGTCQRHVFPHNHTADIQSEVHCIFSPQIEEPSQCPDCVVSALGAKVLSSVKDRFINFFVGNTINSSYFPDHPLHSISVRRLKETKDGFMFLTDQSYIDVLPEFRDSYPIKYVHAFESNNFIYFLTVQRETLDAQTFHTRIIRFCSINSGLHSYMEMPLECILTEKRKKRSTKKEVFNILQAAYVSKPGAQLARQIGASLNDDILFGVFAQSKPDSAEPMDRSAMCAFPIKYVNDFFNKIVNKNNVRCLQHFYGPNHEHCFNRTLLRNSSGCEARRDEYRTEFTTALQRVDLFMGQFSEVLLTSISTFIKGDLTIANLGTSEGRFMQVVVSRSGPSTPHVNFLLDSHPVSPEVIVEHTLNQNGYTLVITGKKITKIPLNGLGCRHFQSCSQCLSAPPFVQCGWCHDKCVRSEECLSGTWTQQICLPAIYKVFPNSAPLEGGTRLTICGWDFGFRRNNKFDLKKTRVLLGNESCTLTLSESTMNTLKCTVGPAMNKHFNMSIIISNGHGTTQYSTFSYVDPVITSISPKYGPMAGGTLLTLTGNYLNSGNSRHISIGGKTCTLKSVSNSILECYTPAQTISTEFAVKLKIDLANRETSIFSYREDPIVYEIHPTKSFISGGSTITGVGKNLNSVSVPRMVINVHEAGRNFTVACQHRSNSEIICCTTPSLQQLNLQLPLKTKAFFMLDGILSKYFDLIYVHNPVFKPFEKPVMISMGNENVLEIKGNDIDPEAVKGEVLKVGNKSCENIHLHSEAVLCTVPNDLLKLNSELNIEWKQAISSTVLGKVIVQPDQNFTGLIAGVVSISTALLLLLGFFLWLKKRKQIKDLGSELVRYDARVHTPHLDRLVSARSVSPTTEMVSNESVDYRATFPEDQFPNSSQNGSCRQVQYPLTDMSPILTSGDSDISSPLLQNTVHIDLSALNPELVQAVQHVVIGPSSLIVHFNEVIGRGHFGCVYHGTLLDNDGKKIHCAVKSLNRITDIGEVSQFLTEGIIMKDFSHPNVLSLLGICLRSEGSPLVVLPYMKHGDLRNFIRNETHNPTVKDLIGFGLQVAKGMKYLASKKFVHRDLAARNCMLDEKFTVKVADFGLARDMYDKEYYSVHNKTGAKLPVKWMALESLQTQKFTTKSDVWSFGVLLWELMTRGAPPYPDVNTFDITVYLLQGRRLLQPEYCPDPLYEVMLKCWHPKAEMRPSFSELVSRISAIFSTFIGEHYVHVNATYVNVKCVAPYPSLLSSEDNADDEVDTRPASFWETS

Turning to `O=C(/C=C/c1ccc(Br)cc1)c1ccc(OCCCSc2nncs2)cc1` [ZW97, (E)-1-(4-(3-((1,3,4-thiadiazol-2-yl)thio)propoxy)phenyl)-3-(4-bromophenyl)prop-2-en-1-one], the 50% inhibitory concentration (IC50) in data set [1] is 27.96 ± 0.14 nM; in data set [3] it was 150 nM; in data set [4] (Homo sapiens, HCC44, read-out: IC50 against HCC-44 cells), 2060 nM; in [7], greater than 1500 nM; in [8], greater than 1500 nM; in data set [9] it was greater than 1500 nM. Also, the IC50 in [10] is greater than 1500 nM; in [11] it was greater than 64000 nM; in data set [12], 1170 nM; in [16], greater than 1500 nM. For the same molecule, the “cell migration (transwell)” value in data set [2] is listed as “hindered NCI-H460 cell migration”. In addition, the “antiproliferative efficacy against HCC-44 cells” value was “approximately 65.7%” in data set [4] (4 μM) and roughly 88.3% in data set [4] (8 μM). In addition, the subcutaneous tumour growth entry in data set [5] (50 mg/kg intragastric for 16 days) was “suppressed NCI-H460 subcutaneous tumour growth”. Also, the mouse body weight entry in [5] (50 mg/kg intragastric for 16 days, compared with control) is recorded as “did not significantly decrease the mouse body weight”. For the same molecule, the “inhibitory rate (tumour weight)” value in data set [5] (day 16, 50 mg/kg intragastric once every 3 days, versus vehicle group) is 61.58%. In addition, the wound healing result in data set [6] is reported as “inhibited the wound healing in a concentration dependent manner”. Also, the “level of N-cadherin” value in data set [13] is “downregulated”. Moreover, the “antiproliferative activity in nine cancer cell lines” value in data set [14] was “antiproliferative activity against all nine cancer cell lines”. In addition, the “level of E-cadherin” value in [15] was “upregulated”.
